For series [1], the system named is MCF7. Briefly: Cytotoxicity against human MCF7 cells after 48 hrs by MTT assay. In kind it is functional, cell-based. The conditions noted are these: MCF7, 48 h. The essentials:
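Cells in DMEM with 10% FBS were plated at 2 × 10^4 per well and left overnight, then treated for 48 h at 0.6–20 µM (six concentrations) from 10 mM DMSO stocks. MTT was added for 2 h, and formazan was dissolved in DMSO and read at 570 nm. Viability was expressed as % of control, with IC50 taken from dose-response curves. Results are mean ± SD of three independent experiments.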
(Tetrazolium assays rely on reduction of a dye to a coloured formazan, in cell work by metabolically active cells.)

For another series, the system named is HeLa. Briefly: Potency index, ratio of CA-4 IC50 to compound IC50 for cytotoxicity against human HeLa cells. In kind it is functional.
Series [2] can be described thus: Inhibition of porcine tubulin polymerization after 1 hr by spectrophotometric analysis. Details: species or system Sus scrofa. The essentials: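 Polymerization was started by shifting from 4 °C to 37 °C, and absorbance was followed at 37 °C for 60 min. The vehicle served as control.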
Series [3] deals with MDA-MB-231. Briefly: Cell cycle arrest in human MDA-MB-231 cells assessed as accumulation of cells at G2/M phase at 0.1 to 1 uM after 24 hrs by propidium iodide staining-based FACS analysis. In kind it is functional. The essentials: (§1)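 Cells were seeded at 5 × 10^5 per well in DMEM with 10% FBS and left overnight, then exposed to 0.1, 0.5 or 1 µM for 24 h. DMSO served as the negative control and 50 nM camptothecin as the positive control. Cells were trypsinized, fixed in 70% ethanol for 30 min at 4 °C, stained with 50 µg/mL PI plus 100 µg/mL RNase A for 30 min in the dark, and analysed by flow cytometry. Results are mean ± SD of three experiments, compared by ANOVA with Dunnett's test.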

Series [4] has as its target T1, Tubulin (Homo sapiens) (UniProt P68371+Q9H4B7+P0DPH7+P68366+Q13509+Q71U36+P04350+Q3ZCM7+P07437+P68363+Q9BQE3+Q6PEY2+Q13885+Q9BVA1+Q9BUF5). The series is described as follows: Inhibition of tubulin polymerization in human HeLa cells assessed as micronuclei formation at 1 uM after 24 hrs by ELISA. In kind it is cell-based. On the technique in general: In an ELISA, binding on a coated surface is turned into a signal by an enzyme label.

The test system of series [5] is Tubulin. The series is described as follows: Inhibition of tubulin polymerization in human HaCaT cells assessed as micronuclei formation at 1 uM after 24 hrs by ELISA. In kind it is cell-based.
Series [6] deals with T1, Tubulin (Homo sapiens). The series is described as follows: Inhibition of tubulin polymerization in human A431 cells assessed as micronuclei formation at 1 uM after 24 hrs by ELISA. In kind it is cell-based.
Series [7] addresses T1, Tubulin (Homo sapiens). The series is described as follows: Inhibition of tubulin polymerization in human MDA-MB-231 cells assessed as micronuclei formation at 1 uM after 24 hrs by Hoechst 33258/FITC staining-based flow cytometric analysis. In kind it is cell-based. A general note: In flow cytometry, cells or beads pass a laser one at a time.
Series [8] has as its system HaCaT. The series is described as follows: Induction of apoptosis in human HaCaT cells after 24 hrs by FITC Annexin V/propidium iodide staining-based FACScan flow cytometric analysis. In kind it is cell-based. The essentials:
(§2)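 After 24 h of compound exposure, 1 × 10^6 cells were labelled with annexin V-FITC and PI for 15 min at 25 °C in the dark. They were read on a FACScan with 488 nm excitation, detecting FITC at 525 nm and PI at 620 nm. Results are mean ± SD of three independent experiments, with Dunnett's test against control.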

In series [9] the test system is MDA-MB-231. Briefly: Induction of apoptosis in human MDA-MB-231 cells after 24 hrs by FITC Annexin V/propidium iodide staining-based FACScan flow cytometric analysis. In kind it is functional, cell-based. The essentials:
as §2

The test system of series [10] is A-431. Briefly: Induction of apoptosis in human A431 cells assessed as increase in histone-associated DNA fragments in mononucleosomes at 0.1 uM after 24 hrs by ELISA. In kind it is functional, cell-based. The essentials:
(§3)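 Cells (2 × 10^4) were incubated for 24 h at 0.1, 0.5 or 1 µM, lysed and centrifuged. Supernatants went onto a streptavidin plate with anti-histone-biotin and anti-DNA-peroxidase for 2 h, followed by ABTS for 30 min and a reading at 405 nm. Nucleosome content was expressed as an enrichment factor, as mean ± SD of three experiments.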

For series [11], the system named is MDA-MB-231. The series is described as follows: Induction of apoptosis in human MDA-MB-231 cells assessed as increase in histone-associated DNA fragments in mononucleosomes at 0.1 uM after 24 hrs by ELISA. In kind it is functional, cell-based. The essentials: as §3
For series [12], the system named is HaCaT. The series is described as follows: Induction of apoptosis in human HaCaT cells assessed as increase in histone-associated DNA fragments in oligonucleosomes at 0.1 uM after 24 hrs by ELISA. In kind it is cell-based. The essentials:
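HaCaT cells (2 × 10^4), grown in DMEM with 10% FBS, penicillin/streptomycin and 2 mM L-glutamine, exposed to compound (DMSO stock) for 24 h. Cells lysed, supernatant taken after centrifugation and incubated 2 h on a streptavidin-coated plate with anti-histone-biotin and anti-DNA-peroxidase. ABTS added for 30 min, A405 read. Output is enrichment factor vs control, mean ± SD of three independent experiments.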

For series [13], the system named is MCF7. The series is described as follows: Induction of apoptosis in human MCF7 cells assessed as increase in histone-associated DNA fragments in oligonucleosomes at 0.1 uM after 24 hrs by ELISA. In kind it is functional, cell-based. The essentials: as §3
For series [14], the system named is MDA-MB-231. Briefly: Induction of apoptosis in human MDA-MB-231 cells assessed as increase in histone-associated DNA fragments in oligonucleosomes at 0.1 uM after 24 hrs by ELISA. In kind it is functional, cell-based. The essentials: as §3
Series [15] deals with T1, Tubulin (Homo sapiens). The series is described as follows: Inhibition of tubulin polymerization in human MCF7 cells assessed as perturbation in cytoskeleton structure at 1 uM after 24 hrs by ELISA. In kind it is cell-based.
Series [16] addresses T1, Tubulin (Homo sapiens). Briefly: Inhibition of tubulin polymerization in human HeLa cells assessed as perturbation in cytoskeleton structure at 1 uM after 24 hrs by ELISA. In kind it is cell-based.
Series [17] has as its target T1, Tubulin (Homo sapiens). The series is described as follows: Inhibition of tubulin polymerization in human SKOV3 cells assessed as perturbation in cytoskeleton structure at 1 uM after 24 hrs by ELISA. In kind it is cell-based.
The target in series [18] is T1, Tubulin (Homo sapiens). Briefly: Inhibition of tubulin polymerization in human SKOV3 cells assessed as perturbation in cytoskeleton structure at 1 uM after 24 hrs by Hoechst 33258/FITC staining-based flow cytometric analysis. In kind it is cell-based. The essentials:
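Cells seeded at 12.5 × 10^4 per well and exposed to 1 µM compound for 24 h. Nuclei were stained with Hoechst 33258 (10 µg/mL, 30 min, 37 °C), then fixed in 4% formaldehyde/PBS (15 min, RT). Cells were permeabilized with 1% Triton X-100, blocked with 2% BSA/PBS for 1 h, and incubated with anti-α-tubulin-FITC (1:50) overnight at 4 °C. Imaged by fluorescence microscopy.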

The subject of a further series is SK-OV-3. The series is described as follows: Cell cycle arrest in human SKOV3 cells assessed as accumulation of cells at G2/M phase after 24 hrs by propidium iodide staining-based FACS analysis. In kind it is functional. The essentials:
as §1

The test system of series [19] is Tubulin. Briefly: Inhibition of tubulin polymerization in human HaCaT cells assessed as chromatin condensation at 1 uM after 24 hrs by Hoechst 33258 staining-based fluorescence microscopic analysis. In kind it is cell-based. The essentials: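 Cells were seeded at 12.5 × 10^4 per well and treated at 1 µM for 24 h. They were stained with Hoechst 33258 (10 µg/mL, 30 min, 37 °C), fixed in 4% formaldehyde, permeabilized with 1% Triton X-100 and blocked in 2% BSA. Anti-α-tubulin-FITC (1:50) was applied overnight at 4 °C, and cells were imaged by fluorescence microscopy.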

In series [20] the test system is A-431. The series is described as follows: Induction of apoptosis in human A431 cells assessed as increase in histone-associated DNA fragments in oligonucleosomes after 24 hrs by ELISA. In kind it is functional, cell-based. The essentials:
as §3

Series [21] concerns MDA-MB-231. Briefly: Induction of apoptosis in human MDA-MB-231 cells assessed as increase in histone-associated DNA fragments in oligonucleosomes after 24 hrs by ELISA. In kind it is functional, cell-based. The essentials: as §3

Structures are written as SMILES. pIC50: −log10 of the molar value. Active and inactive are the calls of the source. No cut-off for these calls is given here.

As usually defined, the pIC50 is −log10 of the IC50, conventionally taken in molar units.

Consider `COc1ccc(-c2ocnc2-c2cc(OC)c(SC)c(OC)c2)cc1O`, for which the pIC50 in the series on MCF7 [1] was 6.35; in series [2] it was 5.98. For the same molecule, in the series on HeLa, the “Ratio IC50” value turned out to be 10. Moreover, the result in the series on MDA-MB-231 [3], with A-431 [10], in the series with MDA-MB-231 [11], in the series on MCF7 [13] and with MDA-MB-231 [14] was Active. For the same molecule, the inhibition result at Tubulin (Homo sapiens) [4], at Tubulin (Homo sapiens) [6], on Tubulin (Homo sapiens) [7], on Tubulin (Homo sapiens) [15], at Tubulin (Homo sapiens) [16] and on Tubulin (Homo sapiens) [17] was “Active” throughout. Moreover, the inhibition result at Tubulin (Homo sapiens) [18] was “Active”. Moreover, the “inhibition (INH)” value in the series on Tubulin [5] is on record as “Active”. The Activity entry in the series on HaCaT [8] is “Dose-dependent effect”; in the series with MDA-MB-231 [9] it was “Dose-dependent effect”; in the series on HaCaT [12], “Toxic”.
`COc1ccc(-c2ocnc2-c2cc(Br)c(OC)c(OC)c2)cc1SC`: the figures for the pIC50 (in the series on MCF7 [1]; in series [2]) were 5.56 and 6.07, respectively. Further, the Activity result with SK-OV-3, with HaCaT [8], with MDA-MB-231 [9], in the series on A-431 [20] and with MDA-MB-231 [21] was “Dose-dependent effect” in each case. In addition, the outcome with MDA-MB-231 [3] was Active. The “inhibition (INH)” value in the series on Tubulin [19] and in the series with Tubulin [5] was “Active” each time. Besides, the inhibition entry on Tubulin (Homo sapiens) [4], at Tubulin (Homo sapiens) [6], on Tubulin (Homo sapiens) [7], at Tubulin (Homo sapiens) [15], at Tubulin (Homo sapiens) [16] and at Tubulin (Homo sapiens) [17] was “Active” each time. Also, the inhibition result at Tubulin (Homo sapiens) [18] is “Active”.
